Test results reported in ChEMBL document CHEMBL5696442, “Discovery of type II inhibitors of TGFβ-activated kinase 1 (TAK1) and mitogen-activated protein kinase kinase kinase kinase 2 (MAP4K2)” (J Med Chem, 2015).

Legend:
Assay type in all cases: cell-based
[1] = target: Cyclin-dependent kinase 16 (Homo sapiens) (UniProt Q00536); assay: Inhibition of PCTAIRE1 Lys1 labeling site in human A-375 cells at 0.5 uM by KiNativ Profiling analysis relative to control
[2] = target: Cyclin-dependent kinase 17 (Homo sapiens) (UniProt Q00537); assay: Inhibition of PCTAIRE2 Lys1 labeling site harbouring SKLTENLVALKEIR in human A-375 cells at 0.5 uM by KiNativ Profiling analysis relative to control
[3] = target: T1, Serine/threonine-protein kinase Nek9 (Homo sapiens) (UniProt Q8TD19); assay: Inhibition of NEK9 Lys2 labeling site in human A-375 cells at 0.05 uM by KiNativ Profiling analysis relative to control
T1 sequence (whole entry): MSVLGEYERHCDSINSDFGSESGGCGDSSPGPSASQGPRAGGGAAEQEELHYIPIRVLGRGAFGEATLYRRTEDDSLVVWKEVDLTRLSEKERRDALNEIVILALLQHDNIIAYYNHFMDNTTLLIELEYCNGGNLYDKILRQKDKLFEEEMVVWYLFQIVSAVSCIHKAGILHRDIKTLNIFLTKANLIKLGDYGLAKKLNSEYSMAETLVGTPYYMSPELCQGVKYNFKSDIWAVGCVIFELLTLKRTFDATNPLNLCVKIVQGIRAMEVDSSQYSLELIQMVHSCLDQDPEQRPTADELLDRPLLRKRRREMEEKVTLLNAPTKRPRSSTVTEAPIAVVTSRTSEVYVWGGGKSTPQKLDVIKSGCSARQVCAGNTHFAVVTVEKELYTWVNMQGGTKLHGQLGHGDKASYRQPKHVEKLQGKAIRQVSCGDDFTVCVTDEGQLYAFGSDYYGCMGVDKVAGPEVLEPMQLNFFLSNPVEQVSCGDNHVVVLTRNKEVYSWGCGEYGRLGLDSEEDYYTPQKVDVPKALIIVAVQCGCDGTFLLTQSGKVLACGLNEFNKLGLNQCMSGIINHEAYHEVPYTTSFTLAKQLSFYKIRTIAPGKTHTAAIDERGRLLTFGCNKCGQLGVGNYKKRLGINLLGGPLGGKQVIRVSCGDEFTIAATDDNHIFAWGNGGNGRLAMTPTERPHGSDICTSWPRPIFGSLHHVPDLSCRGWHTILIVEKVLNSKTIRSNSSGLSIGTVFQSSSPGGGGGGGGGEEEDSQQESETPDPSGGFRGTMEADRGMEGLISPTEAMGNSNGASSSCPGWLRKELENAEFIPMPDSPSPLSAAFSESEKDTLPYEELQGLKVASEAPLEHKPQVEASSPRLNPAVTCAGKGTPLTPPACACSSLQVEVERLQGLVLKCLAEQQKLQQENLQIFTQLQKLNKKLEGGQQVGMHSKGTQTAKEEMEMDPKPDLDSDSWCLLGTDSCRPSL

[4] = target: T2, Kinase suppressor of Ras 2 (Homo sapiens) (UniProt Q6VAB6); assay: Inhibition of KSR2 ACT labeling site in human A-375 cells at 5 uM by KiNativ Profiling analysis relative to control
T2 sequence (whole entry): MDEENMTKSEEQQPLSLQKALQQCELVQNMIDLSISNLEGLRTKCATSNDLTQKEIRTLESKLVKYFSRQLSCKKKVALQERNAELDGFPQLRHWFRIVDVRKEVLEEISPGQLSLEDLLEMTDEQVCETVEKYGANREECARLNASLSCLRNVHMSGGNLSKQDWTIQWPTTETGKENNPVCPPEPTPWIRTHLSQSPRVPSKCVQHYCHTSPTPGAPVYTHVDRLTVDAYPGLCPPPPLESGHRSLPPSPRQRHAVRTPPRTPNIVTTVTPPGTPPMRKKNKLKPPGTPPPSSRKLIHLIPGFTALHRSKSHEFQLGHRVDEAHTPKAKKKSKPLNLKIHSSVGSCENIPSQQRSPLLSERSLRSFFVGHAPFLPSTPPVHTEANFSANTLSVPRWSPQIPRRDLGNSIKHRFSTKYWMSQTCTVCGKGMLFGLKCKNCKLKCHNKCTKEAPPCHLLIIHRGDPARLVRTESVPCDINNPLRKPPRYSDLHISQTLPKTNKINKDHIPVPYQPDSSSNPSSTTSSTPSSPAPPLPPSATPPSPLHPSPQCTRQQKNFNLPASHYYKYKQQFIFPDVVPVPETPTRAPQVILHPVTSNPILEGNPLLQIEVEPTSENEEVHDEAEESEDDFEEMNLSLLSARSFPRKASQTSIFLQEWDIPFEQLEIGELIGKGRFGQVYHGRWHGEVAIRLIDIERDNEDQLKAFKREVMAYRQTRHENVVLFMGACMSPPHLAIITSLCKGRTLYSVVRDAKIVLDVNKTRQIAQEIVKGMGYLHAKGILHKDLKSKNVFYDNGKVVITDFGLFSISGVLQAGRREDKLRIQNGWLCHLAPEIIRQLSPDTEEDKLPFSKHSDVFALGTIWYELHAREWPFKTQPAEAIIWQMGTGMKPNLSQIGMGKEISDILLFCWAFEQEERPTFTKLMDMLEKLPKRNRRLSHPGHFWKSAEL

[5] = target: Tyrosine-protein kinase Fer (Homo sapiens, UniProt P16591); assay: Inhibition of FER ACT labeling site in human A-375 cells at 0.5 uM by KiNativ Profiling analysis relative to control
[6] = target: Interleukin-1 receptor-associated kinase 1 (Homo sapiens) (UniProt P51617); assay: Inhibition of IRAK1 Lys2 labeling site in human A-375 cells at 5 uM by KiNativ Profiling analysis relative to control
[7] = target: Cyclin-dependent kinase 17 (Homo sapiens) (UniProt Q00537); assay: Inhibition of PCTAIRE2 Lys1 labeling site harbouring SKLTENLVALKEIRLEHEEGAPCTAIR in human A-375 cells at 0.5 uM by KiNativ Profiling analysis relative to control
[8] = target: Cyclin-dependent kinase 1 (Homo sapiens) (UniProt P06493); assay: Inhibition of CDC2 Lys2 labeling site harbouring VLHRDLKPQNLLIDDKGTIK in human A-375 cells at 5 uM by KiNativ Profiling analysis relative to control
Outline: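 Live A375 melanoma cells were treated with compound at 5 or 0.5 μM. The cells were then lysed, and the lysates were labeled with a lysine-reactive ATP or ADP-biotin acyl probe (KiNativ). Inhibition is the compound's protection of each kinase labeling-site peptide from probe labeling, relative to untreated control.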

[9] = target: Glycogen synthase kinase-3 alpha (Homo sapiens) (UniProt P49840); assay: Inhibition of GSK3A Lys2 labeling site in human A-375 cells at 5 uM by KiNativ Profiling analysis relative to control
Sequence of Glycogen synthase kinase-3 alpha (Homo sapiens) (P49840 2-483 limits assumed): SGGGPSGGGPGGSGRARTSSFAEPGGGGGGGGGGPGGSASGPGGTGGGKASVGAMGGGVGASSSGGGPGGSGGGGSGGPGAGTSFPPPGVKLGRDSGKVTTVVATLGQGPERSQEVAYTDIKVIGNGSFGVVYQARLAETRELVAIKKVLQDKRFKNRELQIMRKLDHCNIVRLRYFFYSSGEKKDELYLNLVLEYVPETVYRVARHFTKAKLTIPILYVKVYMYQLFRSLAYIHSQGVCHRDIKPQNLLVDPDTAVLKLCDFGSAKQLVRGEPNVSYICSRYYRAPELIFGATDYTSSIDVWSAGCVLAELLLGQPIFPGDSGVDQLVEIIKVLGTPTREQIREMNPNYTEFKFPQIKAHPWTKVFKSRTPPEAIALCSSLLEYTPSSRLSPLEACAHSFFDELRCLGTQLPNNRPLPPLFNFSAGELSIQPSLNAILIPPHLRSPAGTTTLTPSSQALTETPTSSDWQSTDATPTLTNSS

Sequence of Cyclin-dependent kinase 17 (Homo sapiens) (Q00537 whole entry, looked up): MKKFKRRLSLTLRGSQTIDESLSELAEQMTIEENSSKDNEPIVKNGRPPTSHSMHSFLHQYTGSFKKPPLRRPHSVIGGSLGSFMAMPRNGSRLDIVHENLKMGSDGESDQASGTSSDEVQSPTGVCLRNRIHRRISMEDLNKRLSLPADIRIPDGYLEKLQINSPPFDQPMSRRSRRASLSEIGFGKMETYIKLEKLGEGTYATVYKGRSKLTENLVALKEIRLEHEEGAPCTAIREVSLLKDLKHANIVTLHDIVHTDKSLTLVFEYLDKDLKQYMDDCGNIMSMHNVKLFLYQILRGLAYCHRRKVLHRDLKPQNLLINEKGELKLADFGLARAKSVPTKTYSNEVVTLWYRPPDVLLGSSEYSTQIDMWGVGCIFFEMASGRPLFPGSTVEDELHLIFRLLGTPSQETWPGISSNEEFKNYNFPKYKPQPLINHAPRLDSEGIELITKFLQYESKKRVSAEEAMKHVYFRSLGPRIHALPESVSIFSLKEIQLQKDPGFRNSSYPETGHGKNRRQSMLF
Sequence of Cyclin-dependent kinase 1 (Homo sapiens) (P06493 whole entry, looked up): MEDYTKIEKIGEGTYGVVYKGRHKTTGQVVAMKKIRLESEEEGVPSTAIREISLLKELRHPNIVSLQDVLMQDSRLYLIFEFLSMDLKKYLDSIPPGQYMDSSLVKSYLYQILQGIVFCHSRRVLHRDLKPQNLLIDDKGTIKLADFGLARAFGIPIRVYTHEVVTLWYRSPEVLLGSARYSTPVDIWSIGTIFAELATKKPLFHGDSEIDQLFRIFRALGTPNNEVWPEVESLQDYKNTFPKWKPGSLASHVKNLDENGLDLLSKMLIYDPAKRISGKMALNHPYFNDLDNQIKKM
Sequence of Cyclin-dependent kinase 16 (Homo sapiens) (Q00536 whole entry): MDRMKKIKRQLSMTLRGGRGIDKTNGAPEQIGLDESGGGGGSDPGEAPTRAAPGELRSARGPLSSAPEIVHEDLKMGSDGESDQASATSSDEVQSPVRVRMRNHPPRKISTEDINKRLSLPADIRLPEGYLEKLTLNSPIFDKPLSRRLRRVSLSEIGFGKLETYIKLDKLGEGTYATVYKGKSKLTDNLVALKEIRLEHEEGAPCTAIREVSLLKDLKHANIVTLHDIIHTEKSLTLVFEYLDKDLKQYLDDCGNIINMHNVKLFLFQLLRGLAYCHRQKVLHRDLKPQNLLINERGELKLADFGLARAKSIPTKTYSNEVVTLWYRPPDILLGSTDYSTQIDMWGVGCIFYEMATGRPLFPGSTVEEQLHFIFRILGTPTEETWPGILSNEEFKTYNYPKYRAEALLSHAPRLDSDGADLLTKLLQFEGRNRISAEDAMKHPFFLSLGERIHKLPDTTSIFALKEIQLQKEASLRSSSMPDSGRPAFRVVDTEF
Sequence of Tyrosine-protein kinase Fer (P16591 whole entry, looked up): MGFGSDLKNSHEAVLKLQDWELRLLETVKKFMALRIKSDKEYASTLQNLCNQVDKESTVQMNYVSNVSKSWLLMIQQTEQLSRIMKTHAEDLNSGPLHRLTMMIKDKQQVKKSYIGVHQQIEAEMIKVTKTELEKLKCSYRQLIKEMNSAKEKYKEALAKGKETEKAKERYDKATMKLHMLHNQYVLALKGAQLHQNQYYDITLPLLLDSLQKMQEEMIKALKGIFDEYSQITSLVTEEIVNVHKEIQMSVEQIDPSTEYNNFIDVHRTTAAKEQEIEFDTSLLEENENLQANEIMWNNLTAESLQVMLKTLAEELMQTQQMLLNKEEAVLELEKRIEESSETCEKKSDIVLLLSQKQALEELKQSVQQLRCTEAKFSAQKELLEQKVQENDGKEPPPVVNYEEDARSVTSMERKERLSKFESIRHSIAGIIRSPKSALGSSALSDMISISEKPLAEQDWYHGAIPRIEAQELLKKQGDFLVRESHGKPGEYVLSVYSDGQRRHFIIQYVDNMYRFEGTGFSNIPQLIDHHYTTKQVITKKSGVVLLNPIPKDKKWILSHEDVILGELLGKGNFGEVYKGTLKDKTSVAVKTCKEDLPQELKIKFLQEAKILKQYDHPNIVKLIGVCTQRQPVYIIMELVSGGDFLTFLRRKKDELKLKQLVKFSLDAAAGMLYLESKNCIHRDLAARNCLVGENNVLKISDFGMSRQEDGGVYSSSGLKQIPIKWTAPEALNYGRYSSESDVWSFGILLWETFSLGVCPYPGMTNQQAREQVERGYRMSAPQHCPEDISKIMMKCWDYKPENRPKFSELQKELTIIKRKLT
Sequence of Interleukin-1 receptor-associated kinase 1 (Homo sapiens) (P51617 whole entry, looked up): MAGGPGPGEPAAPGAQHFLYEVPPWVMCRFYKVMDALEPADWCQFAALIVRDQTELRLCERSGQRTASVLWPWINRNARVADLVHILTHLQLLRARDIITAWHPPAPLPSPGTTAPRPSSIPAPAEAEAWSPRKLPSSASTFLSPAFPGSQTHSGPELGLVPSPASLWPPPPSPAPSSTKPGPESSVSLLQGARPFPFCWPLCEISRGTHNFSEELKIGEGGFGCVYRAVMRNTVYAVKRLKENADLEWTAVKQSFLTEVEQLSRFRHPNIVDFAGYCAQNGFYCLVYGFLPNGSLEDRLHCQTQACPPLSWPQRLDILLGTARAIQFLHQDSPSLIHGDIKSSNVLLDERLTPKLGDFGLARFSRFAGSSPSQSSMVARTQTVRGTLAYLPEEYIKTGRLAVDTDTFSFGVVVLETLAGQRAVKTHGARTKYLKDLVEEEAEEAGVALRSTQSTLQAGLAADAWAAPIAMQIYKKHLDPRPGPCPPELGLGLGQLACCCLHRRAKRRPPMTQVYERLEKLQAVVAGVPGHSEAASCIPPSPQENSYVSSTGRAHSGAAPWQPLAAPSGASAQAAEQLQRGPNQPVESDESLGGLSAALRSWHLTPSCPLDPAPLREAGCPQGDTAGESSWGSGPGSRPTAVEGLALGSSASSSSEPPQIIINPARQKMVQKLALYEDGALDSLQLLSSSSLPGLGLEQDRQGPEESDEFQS

| SMILES | inhibition [1] | inhibition [2] | inhibition [3] | inhibition [4] | inhibition [5] | inhibition [6] | inhibition [7] | inhibition [8] | inhibition [9] |
| --- | --- | --- | --- | --- | --- | --- | --- | --- | --- |
| CCN1CCN(Cc2ccc(NC(=O)c3ccc(C)c(Oc4ccnc5[nH]ccc45)c3)cc2C(F)(F)F)CC1 | 47.7% | 31.7% | 4.2% | 32.1% | 88% | 7.4% | 6.9% | 34.7% | 33.7% |
| CCN1CCN(Cc2ccc(NC(=O)c3ccc(C)c(/C=C/c4cnc5[nH]ccc5c4OC)c3)cc2C(F)(F)F)CC1 | 30.2% | 11.3% | 2% | 12.2% | -10% | 61.1% | 2.4% | -3.1% | 31.7% |
